Measured values pooled from the literature.
Protocols differ between the studies behind these lines.
Target: G protein-coupled receptor kinase 3 (GRK3, Homo sapiens, UniProt P35626)
One construct used (P35626 1-688): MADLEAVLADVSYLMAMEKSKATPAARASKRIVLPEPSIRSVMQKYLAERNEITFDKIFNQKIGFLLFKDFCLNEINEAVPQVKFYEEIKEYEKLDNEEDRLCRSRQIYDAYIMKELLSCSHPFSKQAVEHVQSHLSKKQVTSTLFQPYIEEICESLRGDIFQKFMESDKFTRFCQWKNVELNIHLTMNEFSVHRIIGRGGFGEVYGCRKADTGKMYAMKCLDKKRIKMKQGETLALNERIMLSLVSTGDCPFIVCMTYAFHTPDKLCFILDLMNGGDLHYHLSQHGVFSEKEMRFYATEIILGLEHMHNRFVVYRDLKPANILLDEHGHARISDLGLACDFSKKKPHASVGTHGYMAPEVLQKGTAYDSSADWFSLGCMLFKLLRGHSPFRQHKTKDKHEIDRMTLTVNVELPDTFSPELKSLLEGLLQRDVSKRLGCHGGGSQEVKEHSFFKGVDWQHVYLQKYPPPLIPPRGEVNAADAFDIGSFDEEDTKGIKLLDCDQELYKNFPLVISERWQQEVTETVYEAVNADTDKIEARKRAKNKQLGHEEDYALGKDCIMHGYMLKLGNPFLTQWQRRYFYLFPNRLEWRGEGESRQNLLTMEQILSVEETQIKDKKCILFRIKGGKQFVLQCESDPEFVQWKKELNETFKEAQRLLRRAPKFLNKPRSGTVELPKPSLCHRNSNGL

SMILES | read-out | action | technique | concentration | quantity | value
CCN1CCC2(CC1)NC(=O)c1c(c3ccc(Cl)c(Cl)c3n1C)C2C#N (racemic) | thermal stability | – | DSF | 10 µM | ΔTm | 0.8 °C
O=C(Nc1cnn(-c2csc(C(=O)NC3COC3)c2)c1)Nc1ccccc1Cl | enzyme activity | inhibitor | – | 5 µM | remaining activity | 102%
Cn1c2c(c3ccc(Cl)c(Cl)c31)C(C#N)C1(CCNCC1)NC2=O (racemic) | thermal stability | – | DSF | 10 µM | ΔTm | 1.1 °C
N#CCCc1ccc2c(c1)-c1[nH]c3ccc([N+](=O)[O-])cc3c1CC(=O)N2 | cell-free assay | – | – | 0.5 µM | remaining signal | 97.1%
Cc1ccc(C(=O)Nc2ccc(CN3CCN(C)CC3)c(C(F)(F)F)c2)cc1C#Cc1cnc2cccnn12 | enzyme activity | inhibitor | – | 23.5 nM | remaining activity | 76%
Cn1c2c(c3ccccc31)C(C#N)C(C)(C)NC2=O (stereo not drawn) | thermal stability | – | DSF | 10 µM | ΔTm | 0.2 °C
CS(=O)(=O)N1CCCC(NC(=O)[C@H](CCC2CCCCC2)NC(=O)c2ccc(CNc3ncnc4c3nnn4-c3ccccc3)cc2)C1 (stereo partly drawn) | cell-free assay | – | competition with immobilised ligand | 0.1 µM | remaining binding | 100%
CN1CC(Oc2cnc(C#N)cc2-c2ccn3nc(NC(=O)C4CC4)cc3c2)C1 | enzyme activity | inhibitor | – | 1 µM | inhibition | 0%
Cc1c(NC(=O)c2cc(C(N)=O)nc3cc(F)ccc23)c(C(F)(F)F)nn1Cc1ccc(C#N)cc1 | cell-free assay | – | competition with immobilised ligand | 1 µM | remaining binding | 89%
COc1cc2ncnc(Nc3ccc(Oc4ccccc4)c(C)c3C)c2cc1OC | enzyme activity | inhibitor | – | 1 µM | inhibition | -2%
CNC(=O)c1ccc(Nc2ncc(C(F)(F)F)c(NCc3nccnc3N(C)S(C)(=O)=O)n2)cc1 | cell-free assay | – | competition with immobilised ligand | 0.1 µM | remaining binding | 80%
Nc1ncnc2occ(-c3ccc(NC(=O)Nc4cc(C(F)(F)F)ccc4F)cc3)c12 | cell-free assay | inhibitor | – | 20 µM | remaining signal | 69%
Cn1c2c(Cl)c(Cl)ccc2c2cc[nH]c(=O)c21 | thermal stability | – | DSF | 10 µM | ΔTm | -0.3 °C
CN(c1ccnc(CNc2nc(Nc3ccc4c(c3)CC(=O)N4)ncc2C(F)(F)F)n1)S(C)(=O)=O | cell-free assay | – | competition with immobilised ligand | 1 µM | remaining binding | 91%
CC(C)(C)c1nc2c(s1)c1nc(N)ncc1c1ccc(NS(=O)(=O)c3c(F)cccc3F)c(F)c12 | enzyme activity | inhibitor | radiometric | 1 µM | remaining activity | 96%
COc1ccc2c(c1)O[C@@H](c1ccc(OC)c(OC)c1)C[C@H]2NC(=O)C1(c2ccc3c(c2)OC(F)(F)O3)CC1 | cell-free assay | – | competition with immobilised ligand | 1 µM | remaining binding | 75%
Cn1c2c(Cl)c(Cl)ccc2c2cc(N)[nH]c(=O)c21 | thermal stability | – | DSF | 10 µM | ΔTm | 0 °C
NS(=O)(=O)c1cc(NC(=O)Cc2ccccc2)ccc1Oc1cccc(Cl)c1 | cell-free assay | – | competition with immobilised ligand | 1 µM | remaining binding | 100%
COc1cc(Cl)c(C(=O)N[C@@H](CN[C@H]2CC[C@@H](N)CC2)Cc2ccc(C#N)cc2)cc1-c1ccc(CN[C@H](C)c2ccc(C)cc2)o1 | enzyme activity | inhibitor | – | 1 µM | remaining activity | 99%
Cn1c2c(c3ccc(Cl)c(Cl)c31)C(C#N)C1(CCCC1)NC2=O (stereo not drawn) | thermal stability | – | DSF | 10 µM | ΔTm | -0.1 °C
O=C1Nc2ccc(Cl)cc2C1=Cc1cc(Cl)c(O)c(Cl)c1 | cell-free assay | – | – | 0.5 µM | remaining signal | 102%
